Measured values taken from ChEMBL document CHEMBL3865815, “Synthesis, anti-cancer evaluation of benzenesulfonamide derivatives as potent tubulin-targeting agents” (Eur J Med Chem, 2016).
Values after ≈ are worked out from the molar mass of the structure shown. Active and inactive are the calls of the source. The rule behind the calls is not given here.

Legend:
[1] = Antiproliferative activity against human HepG2 cells after 72 hrs by MTT assay; type: functional, cell-based; conditions: HepG2, 72 h
In short: (§1)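 Cells grown in RPMI 1640 with heat-inactivated 10% FBS, 1 mmol/L sodium pyruvate and 2 mmol/L L-glutamine at 37 °C, 5% CO2. Seeded at 3.5×10^4 cells/mL and left 24 h, then exposed to compound for 72 h; DMSO control at 0.5% final. Surviving cells measured by MTT, OD 492/620 nm. IC50 taken from triplicate experiments.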

[2] = Antiproliferative activity against human HCT116 cells after 72 hrs by MTT assay; type: functional, cell-based; conditions: HCT-116, 72 h; in short: as §1
[3] = Antiproliferative activity against human SKOV3 cells after 72 hrs by MTT assay; type: functional, cell-based; conditions: SK-OV-3, 72 h; in short: as §1
[4] = Antiproliferative activity against human PC3 cells after 72 hrs by MTT assay; type: functional, cell-based; conditions: PC-3, 72 h; in short: as §1
[5] = Antiproliferative activity against human MCF7 cells after 72 hrs by MTT assay; type: functional, cell-based; conditions: MCF7, 72 h; in short: as §1
[6] = Antiproliferative activity against human MCF7/ADR cells after 72 hrs by MTT assay; type: functional, cell-based; conditions: NCI/ADR-RES; in short: as §1
[7] = species: Bos taurus; assay: Inhibition of bovine tubulin assessed as induction of microtubule depolymerization at 1 uM preincubated with compound followed by GTP addition by spectrophotometric analysis
In short: (§2)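 Bovine brain tubulin rich in microtubule-associated protein, 2 mg/mL, in 80 mM PIPES pH 6.9, 2 mM MgCl2, 0.5 mM EGTA and 5% glycerol, incubated with test agent or DMSO in cuvettes. Polymerization started with 1 mM GTP at 37 °C and followed by absorbance at 340 nm.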

[8] = test system: A549; assay: Inhibition of alpha tubulin polymerization in human A549 cells at 200 nM by Hoechst 33258 staining based fluorescent microscopic analysis; type: cell-based
In short: (§3)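 A549 cells treated 24 h with agent (200 nM or 50 nM) or DMSO control. α-Tubulin stained with primary antibody and DyLight488 secondary antibody, nuclei with Hoechst 33258. Imaged by fluorescence microscopy.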

[9] = Antiproliferative activity against human K562 cells after 72 hrs by MTT assay; type: functional, cell-based; conditions: K562, 72 h; in short: as §1
[10] = Antiproliferative activity against human KB cells after 72 hrs by MTT assay; type: functional, cell-based; in short: as §1
[11] = Antiproliferative activity against human KB/VCR cells after 72 hrs by MTT assay; type: functional, cell-based; in short: as §1
[12] = Antiproliferative activity against human K562/A02 cells after 72 hrs by MTT assay; type: functional, cell-based; conditions: K562/A02, 72 h; in short: as §1
[13] = test system: A549; assay: Inhibition of alpha tubulin polymerization in human A549 cells at 50 nM by Hoechst 33258 staining based fluorescent microscopic analysis; type: cell-based; in short: as §3
[14] = species: Bos taurus; assay: Induction of bovine tubulin polymerization at 10 uM preincubated followed by GTP addition by spectrophotometric analysis; in short: as §2
[15] = species: Bos taurus; assay: Inhibition of bovine tubulin assessed as induction of microtubule depolymerization at 3 uM preincubated with compound followed by GTP addition by spectrophotometric analysis; in short: as §2
[16] = test system: SW480; assay: Induction of apoptosis in human SW480 cells assessed as accumulation of cells at M2 quadrant at 50 nM after 24 hrs by propidium iodide-staining based FACS analysis (reference value: 96.68 %); type: functional
In short: (§4)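 SW480 cells grown in 60 mm dishes to 70–80% confluence and treated 24 h, with DMSO as vehicle. All cells harvested, fixed in 70% alcohol and washed twice in cold PBS. Stained 30 min at 37 °C in 5 µg/ml propidium iodide, 100 µg/ml RNase and 0.2% Triton X-100, then analysed by flow cytometry.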

[17] = Solubility of compound in pure water at 25 degC; type: physicochemical
In short: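 Measured in pure water at 25 °C.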

[18] = test system: SW480; assay: Induction of apoptosis in human SW480 cells assessed as early apoptotic cells at 50 nM after 24 hrs by propidium iodide-staining based FACS analysis (reference value: 3.41 %); type: functional; in short: as §4

SMILES	IC50 [1]	IC50 [2]	IC50 [3]	IC50 [4]	other results
Nc1ccc2c(c1)OCCCN2S(=O)(=O)c1ccc(-c2cnc(C3CC3)o2)cc1	100 nM	87 nM	56 nM	33 nM	–
O=S(=O)(c1ccc(-c2cnc(C3CC3)o2)cc1)N1CCOCc2ccccc21	242 nM	187 nM	175 nM	137 nM	–
O=S(=O)(c1ccc(-c2cnc(C3CC3)o2)cc1)N1CCC[S+]([O-])c2ccccc21 (centres undefined)	> 1000 nM	> 1000 nM	> 1000 nM	> 1000 nM	–
Cc1ccc2c(c1)OCCCN2S(=O)(=O)c1ccc(-c2cnc(C3CC3)o2)cc1	795 nM	766 nM	179 nM	241 nM	–
O=S(=O)(c1ccc(-c2cnc(C3CC3)o2)cc1)N1CCCOc2cc(F)ccc21	65 nM	30 nM	28 nM	42 nM	IC50 [5]: 6 nM; IC50 [6]: 12 nM; inhibition [7]: Active; inhibition [8]: Active; IC50 [9]: 14 nM; IC50 [10]: 15 nM; IC50 [11]: 12 nM; IC50 [12]: 46 nM
CC[C@]1(O)C[C@H]2CN(CCc3c([nH]c4ccccc34)[C@@](C(=O)OC)(c3cc4c(cc3OC)N(C=O)[C@H]3[C@@](O)(C(=O)OC)[C@H](OC(C)=O)[C@]5(CC)C=CCN6CC[C@]43[C@@H]65)C2)C1 [VINCRISTINE]	–	–	–	–	IC50 [5]: 29 nM; IC50 [6]: 308 nM; inhibition [13]: Active; IC50 [9]: 4 nM; IC50 [10]: 36 nM; IC50 [11]: 871 nM; IC50 [12]: 926 nM
Cc1ccc2c(c1)N(S(=O)(=O)c1ccc(-c3cnc(C4CC4)o3)cc1)CCCO2	31 nM	29 nM	34 nM	41 nM	–
O=S(=O)(c1ccc(-c2cnc(C3CC3)o2)cc1)N1CCCSc2ccccc21	27 nM	88 nM	49 nM	34 nM	–
COc1cccc2c1C(=O)c1c(O)c3c(c(O)c1C2=O)C[C@@](O)(C(=O)CO)C[C@@H]3O[C@H]1C[C@H](N)[C@H](O)[C@H](C)O1 [DOXORUBICIN]	–	–	–	–	IC50 [5]: 140 nM; IC50 [6]: 2940 nM; IC50 [9]: 6 nM; IC50 [10]: 141 nM; IC50 [11]: 1290 nM; IC50 [12]: 5960 nM
CN1CCN(S(=O)(=O)c2ccc(-c3cnc(C4CC4)o3)cc2)c2ccccc2C1	525 nM	256 nM	199 nM	347 nM	–
O=S(=O)(c1ccc(-c2cnc(C3CC3)o2)cc1)N1CCCc2ccccc21	29 nM	49 nM	47 nM	38 nM	–
O=S(=O)(c1ccc(-c2cnc(C3CC3)o2)cc1)N1CCCCc2ccccc21	73 nM	72 nM	38 nM	39 nM	–
COc1ccc2c(c1)OCCCN2S(=O)(=O)c1ccc(-c2cnc(C3CC3)o2)cc1	229 nM	223 nM	185 nM	271 nM	–
CC(=O)O[C@H]1C(=O)[C@@]2(C)[C@H]([C@H](OC(=O)c3ccccc3)[C@]3(O)C[C@H](OC(=O)[C@H](O)[C@@H](NC(=O)c4ccccc4)c4ccccc4)C(C)=C1C3(C)C)[C@]1(OC(C)=O)CO[C@@H]1C[C@@H]2O	–	–	–	–	Activity [14]: Active
COC(=O)Nc1nc2cc(C(=O)c3cccs3)ccc2[nH]1	–	–	–	–	inhibition [15]: Active
O=S(=O)(c1ccc(-c2cnc(C3CC3)o2)cc1)N1CCCOc2ccc(Cl)cc21	28 nM	39 nM	19 nM	18 nM	–
O=S(=O)(c1ccc(-c2cnc(C3CC3)o2)cc1)N1CCSc2ccccc21	48 nM	45 nM	39 nM	49 nM	–
O=S(=O)(c1ccc(-c2cnc(C3CC3)o2)cc1)N1CCOc2ccccc21	58 nM	71 nM	47 nM	77 nM	–
O=[N+]([O-])c1ccc2c(c1)N(S(=O)(=O)c1ccc(-c3cnc(C4CC4)o3)cc1)CCCO2	149 nM	133 nM	53 nM	119 nM	–
O=S1(=O)CCCN(S(=O)(=O)c2ccc(-c3cnc(C4CC4)o3)cc2)c2ccccc21	2170 nM	263 nM	1620 nM	5880 nM	–
O=S(=O)(c1ccc(-c2cnc(C3CC3)o2)cc1)N1CCCOc2ccccc21	40 nM	40 nM	36 nM	27 nM	–
COc1ccc2c(c1)N(S(=O)(=O)c1ccc(-c3cnc(C4CC4)o3)cc1)CCCO2	49 nM	47 nM	53 nM	14 nM	–
O=S(=O)(c1ccc(-c2cnc(C3CC3)o2)cc1)N1CCCOc2ccc(F)cc21	36 nM	24 nM	15 nM	18 nM	IC50 [5]: 21 nM; IC50 [6]: 20 nM; inhibition [7]: Active; inhibition [8]: Active; IC50 [9]: 8 nM; Activity [16]: 92.28%; IC50 [10]: 7 nM; IC50 [11]: 7 nM; solubility [17]: 10 µg/mL (≈ 24.1 µM); IC50 [12]: 13 nM; Activity [18]: 7.74%
O=[N+]([O-])c1ccc2c(c1)OCCCN2S(=O)(=O)c1ccc(-c2cnc(C3CC3)o2)cc1	71 nM	145 nM	120 nM	72 nM	–
